From PubChem
M5 ag: agonists of human muscarinic M5 receptor (CHRM5). P08912. CHO-K1 hM5 cells, Fluo-8 calcium fluorescence; 0% DMSO wells, 100% maximal acetylcholine response. activation, % at 3 µM. 360,000 compounds, 0.19% hits. AID 624037;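 active = activation above the run's mean over test compounds plus 3 SD, cut at about 23% in these data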;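 also: signal is peak over basal fluorescence ratio across the kinetic read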
Target sequence (P08912 whole entry, looked up): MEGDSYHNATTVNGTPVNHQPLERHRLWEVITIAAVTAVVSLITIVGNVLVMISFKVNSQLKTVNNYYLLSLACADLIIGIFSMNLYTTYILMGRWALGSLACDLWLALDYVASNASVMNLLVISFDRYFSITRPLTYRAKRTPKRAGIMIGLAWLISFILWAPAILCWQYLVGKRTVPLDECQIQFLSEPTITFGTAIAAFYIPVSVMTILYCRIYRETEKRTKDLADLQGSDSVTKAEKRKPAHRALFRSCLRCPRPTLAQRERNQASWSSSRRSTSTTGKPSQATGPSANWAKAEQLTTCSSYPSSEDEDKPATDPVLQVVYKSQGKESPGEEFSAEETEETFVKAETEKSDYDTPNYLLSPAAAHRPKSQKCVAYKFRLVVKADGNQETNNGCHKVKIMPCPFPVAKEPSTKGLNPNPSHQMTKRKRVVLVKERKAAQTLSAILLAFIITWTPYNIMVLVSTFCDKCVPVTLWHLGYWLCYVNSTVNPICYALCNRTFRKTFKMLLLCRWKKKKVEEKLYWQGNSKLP
M5 PAM: potentiates acetylcholine response at human M5 receptor | 360,000 compounds, 0.3% hits | activation, % at 3 µM | P08912 | CHO-K1 hM5, Fluo-8 calcium, ACh EC20 PAM; 0% = ACh EC20, 100% = ACh EC100;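 active = activation above the run cutoff, the mean activation of all test compounds plus 3 SD, cut at about 18% in these data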
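Assay system – human M5 receptor in CHO-K1 cells · Read-out – % activation, ACh-normalized · Technique – Fluo-8 calcium fluorescence · Dosing – single-point, 3 µM nominal · Incubation – Fluo-8 loading 80 min at 37 °C plus 30 min room temperature · Repeats – singlicate, one well per test compound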
CHRM4 PAM: potentiates acetylcholine response at human M4 receptor | activation, % at 3 µM | CHO-K1 hM4/Gqi5, Fluo-8 calcium fluorescence, ACh EC20; 0% = ACh EC20, 100% = maximal ACh | P08173 | 360,000 compounds, 0.4% hits;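 active = activation above its plate's cutoff, the mean activation of sample wells plus 3 SD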
M4 antag: CHRM4 antagonism in calcium assay. CHO-hM4 cells, ACh EC80, Fluo-8 calcium fluorescence. inhibition, % at 3 µM. 360,000 compounds, 0.73% hits. P08173;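 active = inhibition above its plate's cutoff, the mean inhibition of sample wells plus 3 SD, cut at about 27% in these data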;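 also: 0% = acetylcholine EC80 with DMSO and 100% = DMSO without agonist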
CHRM4 agonist: agonists of human muscarinic M4 receptor (CHRM4). 360,000 compounds, 0.14% hits. CHO-K1 hM4/Gqi5, Fluo-8 calcium fluorescence; vehicle 0%, full acetylcholine response 100%. P08173. activation, % at 3 µM;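 active = activation above the run mean over all test wells plus 3 SD, cut at about 32% in these data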;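 also: peak over basal fluorescence ratio per well then scaled between controls; 0% = DMSO wells and 100% = acetylcholine at EC100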
M5 antag: CHRM5 antagonism in calcium assay; CHO-hM5 cells, Fluo-8 calcium fluorescence, ACh EC80; AID 624040; inhibition, % at 3 µM; P08912; 360,000 compounds, 0.59% hits;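 active = inhibition above a per-plate cutoff, the mean of that plate's test compounds plus 3 SD, cut at about 27% in these data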;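 also: 0% = acetylcholine EC80 with DMSO and 100% = DMSO without agonist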
Starred values were filed as active, the others as inactive; / = no result shown. A selection: hits, their analogues and other compounds. The true share with any hit is near 1.9%.

SMILES | M5 ag | M5 PAM | CHRM4 PAM | M4 antag | CHRM4 agonist | M5 antag
Clc1ccccc1CNC1CN2CCC1CC2 (stereo not drawn) | -8 | -18 | -10 | 17 | 0 | 32*
CC(C)(C)c1ccc(C(=O)C2CCCN(Cc3ccon3)C2)cc1 (stereo not drawn) | 0 | -1 | -6 | -2 | 4 | -3
CC(C)(C)c1nc(NCc2ccc3c(c2)OCO3)c2nnn(Cc3ccccc3Cl)c2n1 | -1 | -3 | 28* | -3 | 1 | 1
O=C(c1cc(F)ccc1F)C1CCCN(CCCc2ccccc2)C1 (stereo not drawn) | -9 | -17 | -17 | 32* | 0 | 12
CCc1ccc(-n2c(O)c(/C=N/N3CCCCC3c3cccnc3)c(=O)[nH]c2=O)cc1 (stereo not drawn) | 3 | 19* | 11 | 0 | 0 | -11
CS(=O)(=O)c1ccc(C2=C(CNC(=O)c3cccs3)[C@H]3CC[C@@H](C2)N3CCOc2ccccc2)cc1 | -4 | -14 | -8 | 14 | 1 | 9
CC(=O)Nc1ccc(OC(=O)N2CCCCC2)cc1 | -2 | 1 | 8 | -1 | 0 | -4
CN1CN(c2ccccc2)C2(CCN(CCCSc3ccccc3NC(=O)/C=C/c3ccccc3)CC2)C1=O | 68* | -46 | -13 | 59* | 110* | 37*
O=C(COc1ccc(Cl)cc1)N(c1ccccc1Cl)C1CN2CCC1CC2 (stereo not drawn) | -19 | -32 | -39 | 11 | 6 | 12
CCOC(C(=O)OCC(O)CN(CC)CC)(c1ccccc1)c1ccccc1 (stereo not drawn) | -13 | -10 | -3 | 8 | 1 | -1
c1ccc2c(c1)Sc1ccccc1N2CC1CN2CCC1CC2 (stereo not drawn) | -1 | -19 | -16 | 98* | 1 | 98*
CN(C)C(CNC(=O)Cc1c(Cl)cccc1Cl)c1ccccc1 (stereo not drawn) | -12 | -16 | -20 | 17 | 1 | 41*
C[C@]12CC[C@H](O)C[C@@H]1CC[C@@H]1[C@@H]2CC[C@]2(C)C(=O)CC[C@@H]12 | 48* | -18 | -9 | -13 | 20 | 0
CC[N+]12CCC(CC1)C(C(O)(c1ccccc1)c1ccccc1)C2 (stereo not drawn) | -18 | -32 | -44 | 72* | 0 | 86*
CCN(CC)CCCOC(=O)C(OC)(c1ccccc1)c1ccccc1 | -7 | -23 | -20 | 53* | 1 | 56*
O=C(O)C(O)(c1ccccc1)C1CCCCC1 (stereo not drawn) | -2 | 4 | 12 | -8 | 2 | 3
Cc1ccc(C(O)(c2ccc(C)c(C)c2)C2CN3CCC2CC3)cc1C (stereo not drawn) | -5 | -9 | -2 | 0 | 4 | 14
CN1C(=O)N(C)C(=O)C2(Cc3c(ccc4ccccc34)N(C)C2)C1=O | -6 | 28* | 7 | 5 | 2 | -3
O=C(OC1CCN(CCCl)CC1)C(c1ccccc1)c1ccccc1 | -1 | -19 | -18 | 57* | 2 | 64*
CCC(=Nc1ccccc1N)c1c(O)[nH]c(=O)[nH]c1=O | -3 | -1 | -3 | -6 | 0 | -1
O=C(O)C1C2c3ccccc3C(O)C1(C(=O)O)c1ccccc12 (stereo not drawn) | -3 | 13 | 4 | 2 | 0 | -1
CCOC(=O)C1(c2ccccc2)Oc2ccccc2C(c2ccc(OC)cc2)=C1C(=O)OC (stereo not drawn) | -2 | 1 | -3 | -5 | -1 | -10
CCC[N+]12CCC(CC1)C(C(O)(c1ccccc1)c1ccccc1)C2 (stereo not drawn) | -18 | -34 | -54 | 10 | 0 | 28*
COC(=O)C1=C(c2ccc3ccccc3c2)C[C@@H]2CC[C@H]1N2C | -12 | -5 | 2 | 2 | 2 | 6
CCC(CC)C1C(C#N)=C(N)Oc2c1c(=O)oc1ccccc21 (stereo not drawn) | 3 | -2 | 0 | -2 | 11 | 2
C[N+]1([O-])[C@@H]2CC(OC(=O)[C@H](CO)c3ccccc3)C[C@H]1[C@@H]1O[C@@H]12 (stereo partly drawn) | -1 | -18 | -17 | 99* | 2 | 98*
CCN1C(=O)CC(c2cccnc2)=Nc2ccccc21 | 5 | 19* | -6 | 2 | 2 | -2
O=C(Oc1ccc([N+](=O)[O-])cc1)N1CCC(N2CCCCC2)CC1 | -8 | -4 | -17 | 56* | 0 | 4
